Test results published in ChEMBL document CHEMBL4270628, “Design, synthesis, and evaluation of cystargolide-based β-lactones as potent proteasome inhibitors” (Eur J Med Chem, 2018).
pIC50: −log10 of the molar value. Activity calls are given as the source filed them. The calls are words filed in the database; no cut-off is given here.

Assays:
Jurkat [1] = assay: Induction of apoptosis in human Jurkat cells after 24 hrs by Annexin-V-FITC/propidium iodide staining based flow cytometry; type: functional, cell-based
[2] = molecular target: T1, Proteasome subunit beta type-2 (Saccharomyces cerevisiae (strain ATCC 204508 / S288c) (Baker's yeast), UniProt P25043); assay: Inhibition of yeast 20S proteasome beta2 subunit using SUC-RLR-AMC as substrate pretreated for 30 mins followed by substrate addition and measured after 60 mins by fluorescence assay
T1 sequence (P25043 whole entry): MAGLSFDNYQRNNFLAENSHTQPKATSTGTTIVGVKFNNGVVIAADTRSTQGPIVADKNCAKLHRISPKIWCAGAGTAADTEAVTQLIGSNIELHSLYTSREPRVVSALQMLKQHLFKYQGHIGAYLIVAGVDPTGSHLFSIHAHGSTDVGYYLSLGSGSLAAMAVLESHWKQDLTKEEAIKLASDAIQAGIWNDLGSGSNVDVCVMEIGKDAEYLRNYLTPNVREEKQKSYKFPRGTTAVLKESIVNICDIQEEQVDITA
Outline: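 Fluorogenic substrate was then added (100 μM Suc-RLR-AMC solution for β2) and incubated 60 min at 37 °C; cleavage read at ex 360/em 480 nm. IC50 from nonlinear regression on normalized data, ±SD.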

[3] = molecular target: T2, Proteasome Macropain subunit MB1 (Homo sapiens) (UniProt P28074); assay: Inhibition of 20S proteasome beta5 subunit in human MCF7 cells using Suc-LLVY-AMC as substrate pretreated for 1 hr followed by compound washout and cell lysis prior to substrate addition measured after 1 hr by fluorescence assay; type: cell-based
T2 sequence (whole entry): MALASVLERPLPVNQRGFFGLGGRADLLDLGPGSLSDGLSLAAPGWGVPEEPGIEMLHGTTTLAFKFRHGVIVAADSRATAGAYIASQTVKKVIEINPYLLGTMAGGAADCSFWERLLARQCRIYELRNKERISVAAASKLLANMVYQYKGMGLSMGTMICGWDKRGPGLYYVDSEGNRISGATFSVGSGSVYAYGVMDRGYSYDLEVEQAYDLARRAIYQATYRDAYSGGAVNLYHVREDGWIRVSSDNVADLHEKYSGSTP
Outline: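 Adherent MCF7 (500,000 cells/mL, overnight, ~100% confluent) dosed 1 h at 37 °C, 5% CO₂; washed twice with PBS, lysed in HEPES/Triton buffer on ice 1 h; 15 min at 37 °C, then 100 μM Suc-LLVY-AMC 1 h at 37 °C; ex 360/em 480 nm. IC50 from best three of four biological replicates per concentration.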

RPMI-8226 = assay: Cytotoxicity against human RPMI8226 cells after 48 hrs by MTT assay; type: functional, cell-based; conditions: RPMI-8226, 48 h
Outline: (§1)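 MTT viability after 48 h exposure to a concentration series; MDA-MB-231 seeded at 4*10⁴ cells/mL and adhered overnight, RPMI 8226 at 4*10⁵ cells/mL and dosed immediately. MTT (5 mg/mL in PBS) added, 2 h at 37 °C; formazan dissolved in DMSO (MDA-MB-231) or DMF/SDS pH<4 (RPMI 8226); OD 490 nm.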

MDA-MB-231 = assay: Cytotoxicity against human MDA-MB-231 cells after 48 hrs by MTT assay; type: functional, cell-based; conditions: MDA-MB-231, 48 h; outline: as §1
MCF7 = assay: Cytotoxicity against human MCF7 cells after 48 hrs by MTT assay; type: functional, cell-based; conditions: MCF7, 48 h
Outline: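 MCF7 cells plated at 4*10⁴ cells/mL and left overnight to adhere, then exposed to a concentration series for 48 h, with DMSO vehicle, untreated cells, and 100 μM phenylarsine oxide as controls. MTT (5 mg/mL stock in PBS) was added for 2 h at 37 °C. Formazan was dissolved in DMSO and OD read at 490 nm. The best three of quadruplicate wells were used; IC50 from nonlinear regression on normalized data, ±SD.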

[4] = molecular target: T2, Proteasome Macropain subunit MB1 (Homo sapiens); assay: Inhibition of 20S proteasome beta5 subunit in human MCF7 cells assessed as accumulation of ubiuitinated protein at 1 to 10 uM after 9.5 hrs by Western blot analysis; type: cell-based
Jurkat [5] = assay: Cell cycle arrest in human Jurkat cells assessed as accumulation at G2/M phase at 0.1 to 1 uM after 10 hrs by Vybrant DyeCycle Orange staining based flow cytometry; type: functional
[6] = molecular target: T3, Proteasome subunit beta type-8 (Homo sapiens, UniProt P28062); assay: Inhibition of human immunoproteasome beta5 subunit using Suc-LLVY-AMC as substrate pretreated for 30 mins followed by substrate addition and measured after 60 mins by fluorescence assay
T3 sequence (P28062 whole entry): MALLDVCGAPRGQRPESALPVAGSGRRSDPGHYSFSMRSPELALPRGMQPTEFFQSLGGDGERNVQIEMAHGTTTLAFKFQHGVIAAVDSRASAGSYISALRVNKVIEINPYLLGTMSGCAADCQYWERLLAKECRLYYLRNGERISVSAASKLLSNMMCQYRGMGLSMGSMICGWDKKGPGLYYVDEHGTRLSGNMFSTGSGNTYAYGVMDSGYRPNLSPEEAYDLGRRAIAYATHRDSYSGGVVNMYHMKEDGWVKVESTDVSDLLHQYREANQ

[7] = molecular target: T4, Proteasome subunit beta type-1 (Saccharomyces cerevisiae (strain ATCC 204508 / S288c) (Baker's yeast), UniProt P38624); assay: Inhibition of yeast 20S proteasome beta1 subunit using fluorescent substrate pretreated for 30 mins followed by substrate addition and measured after 60 mins by fluorescence assay
T4 sequence (P38624 whole entry): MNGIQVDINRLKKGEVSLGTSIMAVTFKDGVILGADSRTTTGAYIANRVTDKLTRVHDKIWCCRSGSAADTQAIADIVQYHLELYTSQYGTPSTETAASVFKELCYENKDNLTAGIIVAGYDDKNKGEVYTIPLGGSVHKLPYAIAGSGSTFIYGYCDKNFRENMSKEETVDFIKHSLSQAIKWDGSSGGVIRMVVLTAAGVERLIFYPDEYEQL

[8] = Half life in human AB serum by RP-HPLC analysis; type: ADME, cell-free
[9] = n-Octanol/Tris-HCl buffer partition coefficient, log P of the compound at 0.5 mg after 2 mins by RP-HPLC method; type: physicochemical
[10] = Inhibition of yeast 20S proteasome beta5 subunit using Suc-LLVY-AMC as substrate pretreated for 30 mins followed by substrate addition and measured after 60 mins by fluorescence assay; set-up: species or system Saccharomyces cerevisiae
Outline: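 Purified yeast 20S proteasome at 8 μg/mL preincubated with compound 30 min at 37 °C; then 100 μM Suc-LLVY-AMC for 60 min at 37 °C; cleaved-AMC fluorescence ex 360/em 480 nm. IC50 by nonlinear regression on normalized data, confirmed in at least technical triplicate, reported ± SD.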

[11] = Half life in 0.1 M TEAA buffer by RP-HPLC analysis; type: physicochemical
[12] = molecular target: T2, Proteasome Macropain subunit MB1 (Homo sapiens); assay: Binding affinity to 20S proteasome beta5 subunit in human Jurkat cell lysate assessed as decrease in protein hydrolysis at 100 uM pretreated for 30 mins followed by Suc-LLVY-AMC addition and measured after 1 hr by fluorescence assay
Outline: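 Compound diluted in lysis buffer, preincubated 30 min at 37 °C. Suc-LLVY-AMC added as 100 μM solution, 60 min at 37 °C. AMC fluorescence read at ex 360/em 480 nm. Best three of quadruplicates used; IC50 by nonlinear regression, ± SD.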

[13] = molecular target: T5, Proteasome Macropain subunit MB1 (Homo sapiens, UniProt P28074); assay: Inhibition of 20S proteasome beta5 subunit in human Jurkat cell lysate using Suc-LLVY-AMC as substrate pretreated for 30 mins followed by substrate addition and measured after 60 mins by fluorescence assay
T5 sequence (P28074 whole entry): T2 sequence (whole entry)
Outline: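 Lysate was preincubated with compound 30 min at 37 °C. 100 μM substrate solution was added: Suc-LLVY-AMC for β5, Suc-RLR-AMC for β2. IC50 by nonlinear regression, ±SD.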

With CC[C@H](C)[C@@H]1C(=O)O[C@H]1C(=O)N[C@H](C(=O)N[C@H](C(=O)OCc1ccccc1)C(C)C)C(C)C the Activity (Jurkat [1]) was “Active”, the pIC50 [2] was […] and the inhibition [3] was “Active”. It also gave a pIC50 (RPMI-8226) of 6.72, a pIC50 (MDA-MB-231) of 6.54 and a pIC50 (MCF7) of 5.73. The inhibition [4] was “Active” and the Activity (Jurkat [5]) was “Active”.
In the case of CC[C@H](C)[C@@H]1C(=O)O[C@H]1C(=O)N[C@H](C(=O)N[C@@H](COCc1ccccc1)C(=O)OCc1ccccc1)C(C)C, the pIC50 [2] was < 4.30, the pIC50 [6] was 8.04 and the inhibition [3] was “Active”. For the same compound, the pIC50 (RPMI-8226) was 7.39, the pIC50 [7] was 4.75 and the t1/2 [8] was 16.1 min. It also gave a pIC50 (MDA-MB-231) of 7.13, a pIC50 (MCF7) of 6.38 and a logP [9] of 1.52. For the same compound, the pIC50 [10] was 7.61 and the t1/2 [11] was 4.32 min.
For CC(C)[C@H](NC(=O)[C@@H](NC(=O)[C@@H]1OC(=O)[C@H]1C(C)C)C(C)C)C(=O)O, the pIC50 [2] was 4.21, the pIC50 [6] was 6.17 and the pIC50 [7] was 4.99. The Activity [12] was “Active”, the pIC50 (MCF7) was 4.07 and the pIC50 [13] was 6.05.
In the case of CC(C)[C@H](NC(=O)[C@@H]1OC(=O)[C@H]1C(C)C)C(=O)N[C@H](C(=O)OCc1ccccc1)C(C)C, the Activity (Jurkat [1]) was “Active”, the pIC50 [6] was 7.35 and the inhibition [3] was “Active”. The pIC50 (MCF7) was 5.15, the inhibition [4] was “Active” and the Activity (Jurkat [5]) was “Active”. The pIC50 [10] was 7.43.
